# Measurements from ChEMBL document CHEMBL5108090, “Structure-activity relationship study of PROTACs against hematopoietic prostaglandin D2 synthase” (RSC Med Chem, 2022).
# pIC50: −log10 of the molar value. Calls of active or inactive are those of the source. No cut-off for these calls is given here.
# How the values were obtained:
# [1] = biological target: T1, Hematopoietic prostaglandin D synthase (Homo sapiens, UniProt O60760); experiment: Binding affinity to recombinant human H-PGDS incubated for 1 hrs by competitive fluorescence polarization assay
# T1 sequence (O60760 whole entry): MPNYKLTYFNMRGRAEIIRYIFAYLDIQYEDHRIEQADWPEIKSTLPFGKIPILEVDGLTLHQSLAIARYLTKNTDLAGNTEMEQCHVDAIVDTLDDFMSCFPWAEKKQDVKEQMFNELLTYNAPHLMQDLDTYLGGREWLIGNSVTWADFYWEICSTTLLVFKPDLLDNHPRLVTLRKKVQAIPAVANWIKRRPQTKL
# Procedure, shortened: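 Competitive FP assay using a commercial kit. Recombinant human H-PGDS, glutathione and fluorescent probe in assay buffer. Compounds were added from DMSO stocks at final 2.50 μM to 2.44 nM (11 points), in triplicate, for 1 h at room temperature. Read at ex 470/em 530 nm in mP. IC50 is the concentration giving a 50% mP reduction, from a semi-log plot.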
# [2] = biological target: T1, Hematopoietic prostaglandin D synthase; experiment: Inhibition of H-PGDS in human KU812 cells assessed as reduction in A23187-stimulated PGD2 levels at 10 nM preincubated for 24 hrs followed by A23187 stimulation for 30 mins by ELISA analysis; type: cell-based; settings: KU812 cell line, time 24.5 hrs
# Procedure, shortened: (§1)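 KU812 cells (human CML; RPMI-1640, 10% FBS, penicillin–streptomycin) were treated with compound for 24 h. They were then stimulated with 5 μM calcium ionophore A23187 for 30 min. PGD2 in the culture medium was quantified by PGD2-MOX ELISA per the kit instructions.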
# [3] = biological target: T2, Protein cereblon/Hematopoietic prostaglandin D synthase (Homo sapiens, UniProt O60760+Q96SW2); experiment: PROTAC activity at CRBN/H-PGDS in human KU812 cells assessed as reduction in A23187-stimulated PGD2 levels at 10 nM preincubated for 24 hrs followed by A23187 stimulation for 30 mins by ELISA analysis relative to control; type: cell-based; settings: KU812 cell line, time 24.5 hrs; procedure, shortened: as §1
# Target sequence in this assay (O60760 whole entry, looked up): as the sequence (O60760 whole entry) above
# Target sequence in this assay (Q96SW2 whole entry, looked up): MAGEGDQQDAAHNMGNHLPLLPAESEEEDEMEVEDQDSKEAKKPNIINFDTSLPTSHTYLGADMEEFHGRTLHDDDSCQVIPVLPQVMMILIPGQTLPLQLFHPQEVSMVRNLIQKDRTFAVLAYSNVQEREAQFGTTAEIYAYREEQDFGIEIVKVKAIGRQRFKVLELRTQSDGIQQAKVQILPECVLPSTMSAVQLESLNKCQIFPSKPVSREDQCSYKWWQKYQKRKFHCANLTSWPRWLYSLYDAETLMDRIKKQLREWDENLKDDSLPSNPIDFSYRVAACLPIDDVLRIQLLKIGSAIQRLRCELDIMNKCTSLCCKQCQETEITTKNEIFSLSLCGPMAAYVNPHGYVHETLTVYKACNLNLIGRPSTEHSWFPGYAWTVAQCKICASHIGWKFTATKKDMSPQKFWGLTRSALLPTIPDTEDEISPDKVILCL
# [4] = biological target: T2, Protein cereblon/Hematopoietic prostaglandin D synthase; experiment: PROTAC activity at CRBN/H-PGDS in human KU812 cells assessed as reduction in H-PGDS levels incubated for 24 hrs by Western blotting analysis; type: cell-based, KU812 cell line
# Procedure, shortened: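 KU812 cells were incubated with a compound concentration series for 24 h. SDS lysates (equal protein) were blotted for H-PGDS and β-actin with ECL quantification. The H-PGDS/actin ratio was set relative to DMSO (100%); mean ± SEM, n = 3. DC50 came from a linear fit through the three points spanning 50% protein level.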
# Target sequence in this assay (O60760 whole entry): as the sequence (O60760 whole entry) above
# Target sequence in this assay (Q96SW2 whole entry): as the sequence (Q96SW2 whole entry, looked up) above
# [5] = biological target: T2, Protein cereblon/Hematopoietic prostaglandin D synthase; experiment: PROTAC activity at CRBN/H-PGDS in human KU812 cells assessed as reduction in H-PGDS levels at 1 nM incubated for 6 hrs by Western blotting analysis; type: cell-based; settings: KU812 cell line
# Procedure, shortened: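 KU812 cells were exposed to compound for 6 h, with MG132 or MLN7243 co-treatment or ligand competition in some arms. Lysates in SDS buffer were boiled and equal protein by BCA was run on SDS-PAGE. Blots used anti-H-PGDS and anti-β-actin with ECL detection. H-PGDS/β-actin was normalized to the DMSO control (100%); mean ± SEM, n = 3.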
# Target sequence in this assay (O60760 whole entry, looked up): as the sequence (O60760 whole entry) above
# Target sequence in this assay (Q96SW2 whole entry, looked up): as the sequence (Q96SW2 whole entry, looked up) above
Structure (SMILES),pIC50 [1],inhibition [2],Activity [3],DC50 [4] [nM],Activity [5]
Cn1cccc1C(=O)N1CCN(C(=O)Nc2ccc(N3CCC(C(=O)N4CCOCC4)CC3)cc2)CC1,6.87,Active,–,–,–
O=C1CCC(N2C(=O)c3ccc(N4CCN(C(=O)C5CCN(c6ccc(NC(=O)c7cnc(Oc8ccccc8)nc7)cc6)CC5)CC4)cc3C2=O)C(=O)N1 (configuration not stated),6.71,–,Active,0.0276,Active
Cn1cccc1C(=O)N1CCN(C(=O)Nc2ccc(N3CCC(C(=O)N4CCN(c5ccc6c(c5)C(=O)N(C5CCC(=O)NC5=O)C6=O)CC4)CC3)cc2)CC1 (configuration not stated),6.91,–,Active,0.0238,–
O=C(Nc1ccc(N2CCC(C(=O)N3CCOCC3)CC2)cc1)c1cnc(Oc2ccccc2)nc1,6.68,Active,–,–,–

# More lines, now with the values ahead:
pIC50 [1],inhibition [2],Activity [3],DC50 [4] [nM],Activity [5],Structure (SMILES)
6.93,–,Active,0.0187,–,O=C1CCC(N2C(=O)c3cccc(N4CCN(C(=O)C5CCN(c6ccc(NC(=O)c7cnc(Oc8ccccc8)nc7)cc6)CC5)CC4)c3C2=O)C(=O)N1 (configuration not stated)
7.11,–,Active,0.0714,–,Cn1cccc1C(=O)N1CCN(C(=O)Nc2ccc(N3CCC(C(=O)N4CCN(c5cccc6c5C(=O)N(C5CCC(=O)NC5=O)C6=O)CC4)CC3)cc2)CC1 (configuration not stated)
